Among the data in ChEMBL document CHEMBL5036319, “Discovery of Novel Benzothiazepinones as Irreversible Covalent Glycogen Synthase Kinase 3β Inhibitors for the Treatment of Acute Promyelocytic Leukemia” (J Med Chem, 2021) are IC50, inhibition and viability values, retold here.

In one series the test system is NB-4. In words: Cytotoxicity against human NB-4 cells assessed as reduction in cell viability measured after 24 hrs by CCK-8 assay. In kind it is functional, cell-based. The settings on record: NB-4, 24 h. An outline of the steps:
(§1)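 Cells were grown in RPMI-1640 or high-glucose DMEM with 10% FBS at 37 °C, 5% CO2, and seeded at 3 × 10^4 cells/well. Exposure was 24 h across serial concentrations (0−1000 μM in the screen). […] Three independent experiments, mean ± SEM.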

In the next series the test system is NB4-DR1. In words: Antiproliferative activity against human NB4-DR1 cells assessed as reduction in cell viability incubated for 24 hrs by CCK-8 assay. The note with it: NB4-DR1, 24 h. In kind it is functional, cell-based. An outline of the steps: as §1
The target in series [1] is Glycogen synthase kinase-3 beta (Homo sapiens, UniProt P49841). Nature of the series: Inhibition of recombinant human GSK-3beta using GS-2 peptide as substrate incubated for 30 mins in presence of ATP by kinase-glo luminescence assay. On the technique in general: Kinase-Glo measures the ATP left after a reaction by luminescence.
A further series has as its system MOLT-4. Nature of the series: Cytotoxicity against human MOLT-4 cells assessed as reduction in cell viability measured after 24 hrs by CCK-8 assay. In kind it is functional, cell-based. The note with it: MOLT-4, 24 h. In short, it runs like this: as §1
The test system of a further series is HL-60. Nature of the series: Cytotoxicity against human HL-60 cells assessed as reduction in cell viability measured after 24 hrs by CCK-8 assay. It counts as functional, cell-based. The note with it: HL-60, 24 h. An outline of the steps: as §1
For orientation: Formazan colour is commonly taken as a measure of viable cells.

The test system of the next series is Raji. Nature of the series: Cytotoxicity against human Raji cells assessed as reduction in cell viability measured after 24 hrs by CCK-8 assay. It counts as functional, cell-based. In short, it runs like this:
as §1

Series [2] concerns the target Glycogen synthase kinase-3 alpha (Homo sapiens) (UniProt P49840). In words: Inhibition of recombinant human GSK-3alpha at 100 uM by mobility shift assay relative to control.
A short description of series [3]: Cytotoxicity against human L02 cells assessed as cell viability at 0 to 50 uM incubated for 24 hrs by CCK-8 assay relative to control. In kind it is cell-based. The settings on record: dose 0-50 µM, read-out: Activity. An outline of the steps: (§2)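 HUVEC and LO2 normal cells were cultured in RPMI-1640 or DMEM with 10% FBS at 37 °C, 5% CO2, and seeded at 3 × 10^4 cells/well. They were exposed for 24 h to graded concentrations. CCK-8 incubation was 3 h at 37 °C, with A450 read and viability expressed versus untreated control. Three independent experiments, mean ± SEM.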

Series [4] in a line: Cytotoxicity against HUVEC assessed as cell viability at 0 to 50 uM incubated for 24 hrs by CCK-8 assay relative to control. It counts as cell-based. The settings on record: human, dose 0-50 µM, read-out: Activity. In short, it runs like this:
as §2

Series [5] addresses Vascular endothelial growth factor receptor 1 (Homo sapiens) (UniProt P17948). In words: Inhibition of Flt-1 (unknown origin) at 100 uM incubated for 60 mins by ELISA relative to control. In short, it runs like this: (§3)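 Tyrosine kinase ELISA on plates precoated with poly(Glu,Tyr) 4:1 substrate. Reaction used 10 μM ATP in buffer (50 mM HEPES pH 7.4, 50 mM MgCl2, 0.5 mM MnCl2, 0.2 mM Na3VO4, 1 mM DTT) with compound in 1% DMSO. Purified kinase started the reaction, 60 min at 37 °C. Detection by anti-phosphotyrosine PY99 then HRP anti-mouse IgG with o-phenylenediamine/H2O2. Read at 490 nm; inhibition = [1 − A490/A490 control] × 100%.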
A general note: In an ELISA, binding on a coated surface is turned into a signal by an enzyme label.

Series [6] addresses Vascular endothelial growth factor receptor 2 (Homo sapiens) (UniProt P35968). Nature of the series: Inhibition of KDR (unknown origin) at 100 uM incubated for 60 mins by ELISA relative to control. An outline of the steps: as §3
The target of series [7] is Fibroblast growth factor receptor 1 (Homo sapiens) (UniProt P11362). Nature of the series: Inhibition of FGFR1 (unknown origin) at 100 uM incubated for 60 mins by ELISA relative to control. In short, it runs like this: as §3
In series [8] the target is Platelet-derived growth factor receptor alpha (Homo sapiens) (UniProt P16234). Nature of the series: Inhibition of PDGFRalpha (unknown origin) at 100 uM incubated for 60 mins by ELISA relative to control. In short, it runs like this:
as §3

The target in series [9] is Platelet-derived growth factor receptor beta (Homo sapiens) (UniProt P09619). Nature of the series: Inhibition of PDGFRbeta (unknown origin) at 100 uM incubated for 60 mins by ELISA relative to control. An outline of the steps:
as §3

The target in series [10] is Mast/stem cell growth factor receptor Kit (Homo sapiens) (UniProt P10721). Nature of the series: Inhibition of c-Kit (unknown origin) at 100 uM incubated for 60 mins by ELISA relative to control. An outline of the steps: as §3
Series [11] addresses Proto-oncogene tyrosine-protein kinase receptor Ret (Homo sapiens) (UniProt P07949). In words: Inhibition of RET (unknown origin) at 100 uM incubated for 60 mins by ELISA relative to control. An outline of the steps:
as §3

Series [12] concerns the target Receptor tyrosine-protein kinase erbB-4 (Homo sapiens) (UniProt Q15303). In words: Inhibition of ERBB4 (unknown origin) at 100 uM incubated for 60 min by ELISA relative to control. In short, it runs like this: as §3
Series [13] addresses Casein kinase 2 (Homo sapiens) (UniProt P67870+P68400+P19784+Q8NEV1). Nature of the series: Inhibition of CK2 (unknown origin) at 100 uM incubated for 60 mins by Millipore Kinase Profiler service relative to control.
The species named for a further series is Homo sapiens. In words: Inhibition of PKA (unknown origin) at 100 uM incubated for 60 mins by Millipore Kinase Profiler service relative to control.
Series [14] has as its target Fibroblast growth factor receptor 1 (Homo sapiens) (UniProt P11362). In words: Inhibition of FGFR1 (unknown origin) incubated for 60 mins by ELISA. The note with it: dose 100.0 µM.

Chain of Glycogen synthase kinase-3 beta (P49841 whole entry): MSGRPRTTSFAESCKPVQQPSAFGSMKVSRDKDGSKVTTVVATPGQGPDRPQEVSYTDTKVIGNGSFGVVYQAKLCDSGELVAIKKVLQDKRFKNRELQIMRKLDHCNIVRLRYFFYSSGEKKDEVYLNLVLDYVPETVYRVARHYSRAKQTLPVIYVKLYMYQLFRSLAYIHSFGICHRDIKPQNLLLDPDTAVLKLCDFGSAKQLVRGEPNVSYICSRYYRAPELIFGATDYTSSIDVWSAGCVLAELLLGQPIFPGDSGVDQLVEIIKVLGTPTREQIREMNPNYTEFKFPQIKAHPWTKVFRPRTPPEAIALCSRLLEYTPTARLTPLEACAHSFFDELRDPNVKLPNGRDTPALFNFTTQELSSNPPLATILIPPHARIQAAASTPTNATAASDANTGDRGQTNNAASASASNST
Chain of Fibroblast growth factor receptor 1 (Homo sapiens) (P11362 22-822 limits assumed): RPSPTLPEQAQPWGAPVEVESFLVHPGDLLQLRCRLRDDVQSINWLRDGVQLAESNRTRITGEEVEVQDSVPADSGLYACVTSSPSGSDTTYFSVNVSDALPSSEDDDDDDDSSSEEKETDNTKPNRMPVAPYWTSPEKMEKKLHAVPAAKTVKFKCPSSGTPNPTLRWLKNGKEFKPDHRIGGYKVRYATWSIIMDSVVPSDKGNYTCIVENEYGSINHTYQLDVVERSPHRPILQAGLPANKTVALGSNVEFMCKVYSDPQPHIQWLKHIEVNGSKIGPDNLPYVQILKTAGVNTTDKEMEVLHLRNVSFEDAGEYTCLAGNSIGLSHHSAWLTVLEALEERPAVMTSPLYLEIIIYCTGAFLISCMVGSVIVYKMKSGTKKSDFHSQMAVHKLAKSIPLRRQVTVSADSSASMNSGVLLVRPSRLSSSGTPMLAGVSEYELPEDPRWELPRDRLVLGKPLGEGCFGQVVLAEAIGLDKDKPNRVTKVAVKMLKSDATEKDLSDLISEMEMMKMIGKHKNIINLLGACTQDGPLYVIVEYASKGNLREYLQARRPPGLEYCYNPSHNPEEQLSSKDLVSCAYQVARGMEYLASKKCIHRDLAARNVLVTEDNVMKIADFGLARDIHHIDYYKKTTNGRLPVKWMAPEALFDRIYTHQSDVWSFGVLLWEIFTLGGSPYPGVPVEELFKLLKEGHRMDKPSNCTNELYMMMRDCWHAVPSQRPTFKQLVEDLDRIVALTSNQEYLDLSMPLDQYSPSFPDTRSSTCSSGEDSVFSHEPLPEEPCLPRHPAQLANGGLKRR
Chain of Glycogen synthase kinase-3 alpha (Homo sapiens) (P49840 2-483 limits assumed): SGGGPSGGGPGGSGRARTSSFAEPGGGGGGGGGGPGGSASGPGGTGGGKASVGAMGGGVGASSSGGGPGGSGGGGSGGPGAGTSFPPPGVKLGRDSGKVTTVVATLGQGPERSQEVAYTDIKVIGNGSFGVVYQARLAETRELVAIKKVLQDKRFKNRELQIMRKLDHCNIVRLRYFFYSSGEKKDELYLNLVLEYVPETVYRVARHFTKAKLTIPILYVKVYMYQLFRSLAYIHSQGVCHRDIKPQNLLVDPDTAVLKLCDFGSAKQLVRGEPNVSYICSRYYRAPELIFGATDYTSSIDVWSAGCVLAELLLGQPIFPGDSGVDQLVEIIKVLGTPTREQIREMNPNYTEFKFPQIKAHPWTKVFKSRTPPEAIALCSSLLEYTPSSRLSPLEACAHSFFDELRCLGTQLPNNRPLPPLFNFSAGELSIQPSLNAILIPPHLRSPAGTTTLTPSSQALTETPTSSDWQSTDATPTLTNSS
Chain of Platelet-derived growth factor receptor beta (Homo sapiens) (P09619 whole entry): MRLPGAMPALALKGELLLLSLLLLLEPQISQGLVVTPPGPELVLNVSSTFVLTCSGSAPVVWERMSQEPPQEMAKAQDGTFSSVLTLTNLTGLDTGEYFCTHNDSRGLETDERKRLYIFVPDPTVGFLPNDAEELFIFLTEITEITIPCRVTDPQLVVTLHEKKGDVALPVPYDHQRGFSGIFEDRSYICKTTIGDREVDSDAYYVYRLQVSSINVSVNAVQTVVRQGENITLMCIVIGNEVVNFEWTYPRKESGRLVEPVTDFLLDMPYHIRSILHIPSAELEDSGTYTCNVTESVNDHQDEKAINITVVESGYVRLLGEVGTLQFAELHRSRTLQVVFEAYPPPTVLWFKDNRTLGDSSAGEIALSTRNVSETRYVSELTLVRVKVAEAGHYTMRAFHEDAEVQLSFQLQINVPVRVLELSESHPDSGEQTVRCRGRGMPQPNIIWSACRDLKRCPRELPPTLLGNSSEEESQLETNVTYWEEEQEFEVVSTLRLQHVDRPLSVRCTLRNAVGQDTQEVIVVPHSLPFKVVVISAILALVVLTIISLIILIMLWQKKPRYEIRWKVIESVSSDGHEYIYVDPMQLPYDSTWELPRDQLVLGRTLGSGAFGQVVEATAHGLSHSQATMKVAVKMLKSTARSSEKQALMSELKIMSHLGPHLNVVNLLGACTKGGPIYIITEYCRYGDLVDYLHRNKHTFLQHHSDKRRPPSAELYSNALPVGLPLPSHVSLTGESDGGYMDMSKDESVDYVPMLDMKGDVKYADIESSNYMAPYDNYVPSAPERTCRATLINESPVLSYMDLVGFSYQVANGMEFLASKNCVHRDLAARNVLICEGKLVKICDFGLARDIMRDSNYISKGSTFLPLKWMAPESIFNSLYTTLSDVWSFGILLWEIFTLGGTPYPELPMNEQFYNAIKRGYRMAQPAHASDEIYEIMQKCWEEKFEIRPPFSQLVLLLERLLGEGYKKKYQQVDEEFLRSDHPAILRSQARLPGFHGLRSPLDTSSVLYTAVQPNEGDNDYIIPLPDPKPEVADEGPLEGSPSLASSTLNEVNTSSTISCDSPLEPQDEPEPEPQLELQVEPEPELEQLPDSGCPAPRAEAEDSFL
Chain of Vascular endothelial growth factor receptor 2 (Homo sapiens) (P35968 whole entry): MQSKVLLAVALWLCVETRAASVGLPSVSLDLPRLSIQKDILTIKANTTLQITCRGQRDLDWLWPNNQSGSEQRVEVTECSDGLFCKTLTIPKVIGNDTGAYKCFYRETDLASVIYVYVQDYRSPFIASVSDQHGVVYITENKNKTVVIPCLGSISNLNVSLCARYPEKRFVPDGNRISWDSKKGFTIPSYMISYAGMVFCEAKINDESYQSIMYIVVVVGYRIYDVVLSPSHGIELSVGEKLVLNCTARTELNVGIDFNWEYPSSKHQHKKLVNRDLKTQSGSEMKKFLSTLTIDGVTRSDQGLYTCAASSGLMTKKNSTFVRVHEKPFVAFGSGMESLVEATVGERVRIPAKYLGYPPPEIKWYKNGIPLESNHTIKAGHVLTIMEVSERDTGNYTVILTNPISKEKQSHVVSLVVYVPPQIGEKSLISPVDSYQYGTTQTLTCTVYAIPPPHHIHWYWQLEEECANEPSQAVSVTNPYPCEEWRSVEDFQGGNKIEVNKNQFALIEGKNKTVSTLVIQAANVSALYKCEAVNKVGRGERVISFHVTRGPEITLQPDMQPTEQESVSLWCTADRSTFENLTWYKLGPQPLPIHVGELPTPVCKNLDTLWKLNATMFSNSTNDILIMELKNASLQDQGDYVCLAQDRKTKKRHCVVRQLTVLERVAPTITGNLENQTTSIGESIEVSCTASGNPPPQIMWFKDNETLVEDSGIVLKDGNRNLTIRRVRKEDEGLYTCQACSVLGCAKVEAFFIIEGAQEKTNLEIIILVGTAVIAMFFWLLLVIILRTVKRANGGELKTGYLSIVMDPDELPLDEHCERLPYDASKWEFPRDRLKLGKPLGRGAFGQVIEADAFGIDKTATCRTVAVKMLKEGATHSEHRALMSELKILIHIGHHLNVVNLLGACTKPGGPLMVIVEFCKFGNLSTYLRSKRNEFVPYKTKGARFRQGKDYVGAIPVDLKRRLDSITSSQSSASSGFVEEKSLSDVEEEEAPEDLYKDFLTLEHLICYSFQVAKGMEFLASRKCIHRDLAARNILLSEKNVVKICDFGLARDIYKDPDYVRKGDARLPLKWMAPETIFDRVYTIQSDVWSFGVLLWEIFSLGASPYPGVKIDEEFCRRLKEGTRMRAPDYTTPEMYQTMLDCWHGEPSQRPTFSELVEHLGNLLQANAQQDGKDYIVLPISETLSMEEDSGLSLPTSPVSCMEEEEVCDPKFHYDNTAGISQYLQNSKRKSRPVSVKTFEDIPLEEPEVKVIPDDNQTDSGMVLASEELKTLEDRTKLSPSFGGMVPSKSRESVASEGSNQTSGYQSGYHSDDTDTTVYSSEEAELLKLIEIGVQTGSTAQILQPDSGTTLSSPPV

As to `[Cl-].[Li+]` [CHLOROLITHIUM], the IC50 – broadly, the concentration needed to halve the response being measured – in the series on NB-4 amounted to 5320 µM; in the series on NB4-DR1, 42500 µM.

As for `C=CC(=O)N1C(=O)CC(c2ccccc2Cl)Sc2ccccc21` (stereo unspecified), the IC50 turned out to be 2.5 µM in [1]; 33.8 µM in the series with NB-4; 80.3 µM with MOLT-4; 91.4 µM in the series on HL-60; 50.4 µM in the series on Raji. In addition, the inhibition (as a rule, the percentage by which the read-out fell short of the control) in [2] worked out at 61.8%.

Turning to `C=CC(=O)N1C(=O)CC(c2ccc(C#N)cc2)Sc2ccccc21` (stereo unspecified), the IC50 was determined as 6.2 µM in series [1]; 62.4 µM in the series on NB-4; 88.7 µM with MOLT-4; 115 µM with HL-60; 84.5 µM in the series on Raji. Besides, the inhibition in [2] stood at 92.9%.

Regarding `C=CC(=O)N1C(=O)CC(C)Sc2ccccc21` (stereo unspecified), the IC50 in series [1] was found to be 20 µM; with NB-4, 227 µM; in the series with MOLT-4 it was 730 µM; in the series on HL-60, 199 µM; in the series on Raji it was 837 µM.

As for `C=CC(=O)N1C(=O)CC(c2cccc(Cl)c2)Sc2ccccc21` (stereo unspecified), the IC50 came to 4 µM in [1]; 31.7 µM in the series with NB-4; 77.5 µM in the series with MOLT-4; 93.1 µM with HL-60; 47.1 µM in the series on Raji.

Take `C=CC(=O)N1C(=O)CC(c2ccc(C(F)(F)F)cc2)Sc2ccccc21` (stereo unspecified): the IC50 in series [1] was found to be 15 µM; in the series on NB-4 it was 38.6 µM; with MOLT-4, 76.3 µM; in the series with HL-60, 106 µM; with Raji, 47.6 µM. Moreover, in series [2], the inhibition is 20%.

For `C=CC(=O)N1C(=O)CCSc2ccccc21`, the IC50 in series [1] is 17 µM; in the series with NB-4, 22.4 µM; in the series with MOLT-4, 565 µM; in the series with HL-60 it was 44.8 µM; in the series with Raji, 581 µM.

For `C=CC(=O)NCCN1C(=O)CC(c2ccccc2)Sc2ccccc21` (stereo unspecified), in series [1], the IC50 is > 100 µM.

As for `C=CC(=O)N1C(=O)CC(c2ccc(C(=O)OC)cc2)Sc2ccccc21` (stereo unspecified), the IC50 in series [1] is 6 µM; with NB-4, 24.4 µM; in the series on MOLT-4, 79.6 µM; with HL-60, 102 µM; with Raji, 89.6 µM; in the series on NB4-DR1 it was 93.1 µM. For the same molecule, the viability at 24 h, up to 50 µM in [3] and in series [4] was > 80% each time.

On to `C=CC(=O)N1C(=O)CC(c2ccc(N3CCOCC3)cc2)Sc2ccccc21` (stereo unspecified), for which the IC50 amounted to 15 µM in series [1]; 42.4 µM in the series on NB-4; 65 µM in the series with MOLT-4; 98 µM with HL-60; 56.2 µM with Raji.

For `C=CC(=O)N1C(=O)CC(c2ccc([N+](=O)[O-])cc2)Sc2ccccc21` (stereo unspecified), the IC50 came out at 7.5 µM in series [1]; 37.6 µM in the series on NB-4; 91.5 µM in the series on MOLT-4; 107 µM with HL-60; 34.8 µM with Raji. In addition, the inhibition in series [2] was determined as 50.7%.

As for `C=CC(=O)N1C(=O)CC(c2ccc(C)cc2)Sc2ccccc21` (stereo unspecified), the IC50 in series [1] is 4.8 µM; in the series with NB-4 it was 37.3 µM; in the series with MOLT-4, 87.6 µM; with HL-60, 94.4 µM; in the series on Raji, 75.5 µM. Besides, in series [2], the inhibition was 30%.

On to `C=CC(=O)N1C(=O)CC(c2ccc(-c3ccccc3)cc2)Sc2ccccc21` (stereo unspecified), for which the IC50 in series [1] was 5.8 µM; with NB-4, 57.7 µM; in the series on MOLT-4 it was 97.5 µM; with HL-60, 118 µM; in the series with Raji it was 56.3 µM. Further, the inhibition in [2] stood at 13.4%.

In the case of `C=CC(=O)N1C(=O)CC(c2cccs2)Sc2ccccc21` (stereo unspecified), the IC50 in series [1] was found to be 4.9 µM; in the series with NB-4 it was 765 µM; in the series on MOLT-4, 557 µM; with HL-60, 695 µM; in the series on Raji, 659 µM. The inhibition in series [5] was 0%; in series [6], 3.1%; in series [7], 18.8%; in series [8] it was 0%; in series [9] it was 7.8%; in series [10], 26.3%. Moreover, the inhibition in series [11] was 0%; in [12], 0%; in series [13] it was 0%; in the series listed under Homo sapiens it was 22%.

`C=CC(=O)N1C(=O)CC(c2ccc(Cl)cc2)Sc2ccccc21` (stereo unspecified): the IC50 amounted to 6.7 µM in series [1]; 22.6 µM in the series with NB-4; 82.4 µM in the series on MOLT-4; 95.7 µM in the series with HL-60; 18.4 µM in the series with Raji; 48.3 µM in the series with NB4-DR1. In addition, the inhibition came to 46.7% in series [2]; 7.4% in series [5]; 0% in series [6]; 88.3% in series [7]; 11.1% in series [8]; 0% in series [9]. Also, the inhibition was found to be 14% in series [10]; 73.9% in [11]; 0% in [12]; 8% in [13]; 7% in the series listed under Homo sapiens. The viability at 24 h, up to 50 µM in [3] and in series [4] was > 80% throughout.

Consider `C=CC(=O)N1C(=O)CC(c2ccccc2C(F)(F)F)Sc2ccccc21` (stereo unspecified), for which the IC50 in [1] worked out at 2.8 µM; in the series with NB-4, 35.2 µM; in the series with MOLT-4, 84.4 µM; with HL-60 it was 96.4 µM; with Raji, 50.3 µM. Moreover, the inhibition in [2] came to 32%.

For `C=CC(=O)Nc1ccc(C2CC(=O)Nc3ccccc3S2)cc1` (stereo unspecified), in series [1], the IC50 was > 100 µM.

As for `Cc1ccc(C(=O)Nc2ccc(CN3CCN(C)CC3)c(C(F)(F)F)c2)cc1C#Cc1cnc2cccnn12`, in [14], the IC50 was 0.7 nM.

In the case of `CCC(=O)N1C(=O)CC(c2cccs2)Sc2ccccc21` (stereo unspecified), in [1], the IC50 was > 100 µM.

Turning to `C=CC(=O)N1C(=O)CC(c2ccc(Br)cc2)Sc2ccccc21` (stereo unspecified), the IC50 in series [1] was 6.4 µM; with NB-4, 59.4 µM; in the series with MOLT-4, 106 µM; with HL-60, 126 µM; in the series on Raji, 51.3 µM. Besides, the inhibition in series [2] turned out to be 33.4%.

Consider `C=CC(=O)N1C(=O)CC(c2ccc(OC)cc2)Sc2ccccc21` (stereo unspecified), for which the IC50 in [1] is 6.2 µM; in the series with NB-4 it was 32.9 µM; with MOLT-4 it was 83.2 µM; in the series with HL-60, 92.1 µM; with Raji, 43.2 µM.
